High-throughput results: PubChem, The Scripps Research Institute Molecular Screening Center
In the library only some 2.7% were active in any assay of this set; here they are far more common.
RBBP9 inh – human RBBP9 inhibitors, primary screen, biochemical, fluorescence polarization, FP-Rh probe, HTS. recombinant RBBP9. AID 1515, 2009. 220,000 tested, 0.2% active. inhibition, % at 7.94 µM;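 active means inhibition above the campaign mean of all tested compounds plus 3 SD, cut at about 14% in these data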;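 further: plate controls were DMSO wells with RBBP9 for no effect and wells lacking RBBP9 protein for full effect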
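Assay system: recombinant human RBBP9; Reagent: Serine-hydrolase probe FP-Rh, 375 nM pre-mixing; Doses: 7.94 µM single dose, 0.794% DMSO; Incubation: 30 min then 45 min, 25 °C; Detection: fluorescence polarization (mP), excitation 525 nm, emission 598 nm; Evaluation: percent inhibition from mP, scaled between DMSO and no-protein wells.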
SIAE inh – human SIAE inhibitors, primary screen, biochemical, fluorescence polarization, FP-Rh probe, 1536-well HTS; 370,000 tested, 0.69% active; Sialate O-acetylesterase (Homo sapiens), Q9HAT2; inhibition, % at 9.66 µM; SIAE FP-Rh probe binding;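 active means inhibition above a cutoff: mean of compounds within the control limits plus 3 SD of those, cut at about 17% in these data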;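 further: 0% = plate median of compound wells and 100% = probe without SIAE protein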
PAD4 FP inh – human PAD4 inhibitors, primary screen, biochemical, fluorescence polarization, 1536-well format; Protein-arginine deiminase type-4 (Homo sapiens), Q9UM07; recombinant PAD4, RCA probe fluorescence polarization; inhibition, % at 6.36 µM; 330,000 tested, 0.41% active; AID 485272, 2010;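 active means percent inhibition above a cutoff equal to the mean of all tested compounds plus 3 SD, cut at about 15% in these data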;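 further: 0% = PAD4 with RCA probe and DMSO and 100% = probe without PAD4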
GSTO1 counter – inhibitors of recombinant GSTO1, primary screen, counter-screen for RBBP9 inhibitor project, biochemical, fluorescence polarization; 300,000 tested, 1.1% active; Glutathione S-transferase omega-1 (Homo sapiens), P78417; activity-based probe fluorescence polarization; AID 1974, 2009; inhibition, % at 5.96 µM;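 active means inhibition above the campaign mean inhibition plus 3 SD, cut at about 35% in these data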;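 further: 0% = GSTO1-1 with DMSO and 100% = wells lacking GSTO1-1 enzyme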
Target sequence (P78417 whole entry, looked up): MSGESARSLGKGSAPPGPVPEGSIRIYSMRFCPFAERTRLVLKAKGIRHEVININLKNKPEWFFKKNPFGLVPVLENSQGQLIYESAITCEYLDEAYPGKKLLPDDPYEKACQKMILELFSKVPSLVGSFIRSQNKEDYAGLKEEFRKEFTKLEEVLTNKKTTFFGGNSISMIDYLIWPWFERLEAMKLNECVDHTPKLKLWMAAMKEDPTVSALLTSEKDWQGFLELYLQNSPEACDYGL
PRMT1 inh – PRMT1 methyltransferase inhibitors, primary screen, biochemical, fluorescence polarization; Protein arginine N-methyltransferase 1 (Homo sapiens), Q99873; recombinant PRMT1, activity-based probe fluorescence polarization; inhibition, % at 2.79 µM; 370,000 tested, 1.3% active;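 active means inhibition above about 21% made by adding two undisclosed values, limit read from the data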
Target sequence (Q99873 whole entry, looked up): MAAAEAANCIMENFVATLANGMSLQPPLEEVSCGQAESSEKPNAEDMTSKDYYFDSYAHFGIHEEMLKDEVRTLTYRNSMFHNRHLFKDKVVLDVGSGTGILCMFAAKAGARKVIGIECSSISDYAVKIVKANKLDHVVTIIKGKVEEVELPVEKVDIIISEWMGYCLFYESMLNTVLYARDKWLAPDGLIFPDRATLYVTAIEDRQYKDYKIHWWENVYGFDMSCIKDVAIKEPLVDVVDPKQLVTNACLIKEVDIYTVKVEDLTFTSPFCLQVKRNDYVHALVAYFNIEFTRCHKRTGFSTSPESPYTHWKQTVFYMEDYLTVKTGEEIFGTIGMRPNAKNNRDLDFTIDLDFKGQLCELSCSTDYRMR
GSTO1 inh conf – GSTO1 inhibitor hit confirmation, counter-screen for RBBP9 inhibitor project, biochemical, fluorescence polarization, triplicate; shares compounds with GSTO1 counter; 2,400 tested, 54% active; inhibition, % at 5.96 µM; AID 2176, 2009; recombinant GSTO1, probe fluorescence polarization;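 active means inhibition above the primary screen's cutoff, its mean inhibition plus 3 SD, cut at about 35% in these data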;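 further: loss of polarization as inhibitors block binding of rhodamine sulfonate ester activity probe; 0% = GSTO1 with DMSO and 100% = wells lacking GSTO1 enzyme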
Active calls of the source: *; nt = no result given.

SMILES | RBBP9 inh | SIAE inh | PAD4 FP inh | GSTO1 counter | PRMT1 inh | GSTO1 inh conf
CCCCN(C(=O)c1cc2ccccc2o1)c1c(N)n(CCC)c(=O)[nH]c1=O | -8 | -6 | -2 | 3 | -3 | nt
COc1ccccc1NC(=O)C1CCCN1S(=O)(=O)c1cccc2nsnc12 (centres undefined) | nt | nt | -1 | -1 | nt | nt
COc1ccc(NC(=O)C2CSC(C)(C)N2C=O)cc1 (centres undefined) | -6 | -1 | 2 | 5 | 1 | nt
Cn1c(CN2CCOCC2)nnc1SCc1cccc(F)c1 | 4 | -1 | 1 | 0 | -3 | nt
COc1ccc(S[C@]2(C(=O)N3CCN(C(C)=O)CC3)CC(=O)N[C@@H]2c2ccc(OC)cc2)cc1 | nt | -1 | nt | nt | 8 | nt
CC1(O)C(=O)C=C2C=C(c3ccsc3)OC=C2C1=O (centres undefined) | nt | nt | 1 | 46* | nt | 25
Cc1cccc(N2N=C(C(=O)OCC(=O)c3ccccc3)CCC2=O)c1 | nt | 5 | -2 | nt | 4 | nt
COC(=O)c1ccccc1NC(=O)CSc1nc2c(c(=O)n(C)c(=O)n2C)n1C | -4 | nt | nt | nt | nt | nt
CCOc1ccc(-n2c(SCc3ccc([N+](=O)[O-])cc3)nnc2-c2ccc(OC)cc2)cc1 | 0 | -4 | 5 | -1 | 3 | nt
CC1(OC(=O)CCc2ccccc2)C(=O)C=C2C=C(c3ccc(C#N)cc3)N(C3CCCCC3)C=C2C1=O (centres undefined) | nt | -4 | -5 | 45* | 5 | 12
Oc1cccc2ccc(/C=C/c3ccccc3Br)nc12 | nt | -13 | -7 | 9 | 7 | nt
CCC(CC)=NNc1ccc(S(N)(=O)=O)cc1[N+](=O)[O-] | 0 | 7 | -5 | 2 | -2 | nt
Cc1ccc(C(=O)N/C(=C/c2ccco2)C(=O)N2CCC(C)CC2)cc1 | nt | 2 | -2 | 6 | 7 | nt
CCC(=O)N(CC)C1=C(O)c2ccccc2C(=O)C1=O | 8 | -3 | 3 | 38* | 53* | 32
CCCOc1ccc(N)cc1N | -1 | 15 | 49* | 78* | 16 | -14
O=C1C2C3C=CC(CC3)C2C(=O)N1c1ccccc1 (centres undefined) | nt | -1 | nt | nt | -2 | nt
CCOC(=O)c1nnn(-c2nonc2N)c1COc1c(C=O)cccc1OC | -1 | 2 | 0 | -9 | -1 | nt
CCC(=O)OC1(C)C(=O)C=C2C=C(c3ccsc3)OC=C2C1=O (centres undefined) | nt | nt | -14 | 40* | nt | 26
O=C(CSc1nnc(-c2ccco2)o1)c1ccc(F)c(F)c1 | -1 | -5 | -2 | 38* | 5 | 31
Cc1ccccc1-n1ncc2c([N+](=O)[O-])cc([N+](=O)[O-])cc21 | 1 | 4 | -8 | 39* | 2 | 3
Clc1c2c(nc3ccccc13)CCC2 | nt | 2 | 4 | 71* | -3 | 6
CCOC(=O)[C@]12CCCC=C1N(CCCOC)C(=O)[C@@H]2CC(=O)N1CCN(C(=O)C2CC2)CC1 | nt | 1 | nt | nt | 6 | nt
Cc1cc(Nc2cccc(C(=O)O)c2)n2ncnc2n1 | nt | -1 | -2 | 86* | 2 | 5
C=CCSc1nnc(NC(=O)CCNC(=O)c2ccccc2Cl)s1 | nt | -1 | nt | nt | 1 | nt
COC(=O)CCC(=O)OC1(C)C(=O)C=C2C=C(C3CC3)N(Cc3ccco3)C=C2C1=O (centres undefined) | nt | 6 | -3 | 38* | 13 | 17
SMILES | RBBP9 inh | SIAE inh | PAD4 FP inh | GSTO1 counter | PRMT1 inh | GSTO1 inh conf
COc1cccc(NC(=S)Nc2ccc(F)cc2)c1 | nt | 6 | 3 | 0 | -4 | nt
COc1cccc(NC(=S)NC(=O)c2cccnc2)c1 | nt | 0 | -1 | -2 | 2 | nt
COc1ccc(O)c(C(=O)C2c3ccccc3C(=O)N2c2ccc(C)cc2)c1 (centres undefined) | -7 | 10 | -4 | 62* | 3 | 1
CC1CC(C)(C)Nc2ccc(OC(=O)c3ccco3)cc21 (centres undefined) | -4 | 3 | 0 | 43* | -4 | 5
O=[N+]([O-])c1cccc(N=Nc2ccc(O)cc2O)c1 | nt | 10 | nt | nt | -1 | nt
COc1cc2[nH]c(=S)nc(NCCc3ccc(C)cc3)c2cc1OC | -7 | 5 | nt | nt | 3 | nt
O=C1C(NS(=O)(=O)c2cccs2)=C(N2CCN(c3cccc(Cl)c3)CC2)C(=O)c2ccccc21 | 6 | 7 | -12 | 50* | 11 | 14
O=C(N/C(=C\c1ccccc1)C(=O)N1CCOCC1)c1ccco1 | nt | -1 | 3 | 4 | 1 | nt
COC(=O)CCCC1=CC2=C(c3ccccc3)C(=O)C(C)(OC(=O)C3CCCC3)C(=O)C2=CN1Cc1ccc2c(c1)OCO2 (centres undefined) | nt | 6 | 0 | 48* | 2 | 13
O=C(N/N=C/c1ccc([N+](=O)[O-])o1)c1ccc(NS(=O)(=O)c2cccs2)cc1 | 1 | 6 | 0 | 55* | 10 | 19
O=c1c(O[C@@H]2O[C@H](CO)[C@H](O)[C@H](O)[C@H]2O)c(-c2ccc(O)c(O)c2)oc2cc(O)cc(O)c12 | -20 | nt | nt | nt | nt | nt
O=C1CC(N(O)c2ccccc2)C(=O)N1c1cc(Cl)cc(Cl)c1 (centres undefined) | 12 | 12 | 15* | 68* | 13 | 3
COc1ccc(S[C@]2(C(=O)N3CCOCC3)CC(=O)N(C(=O)/C=C/c3ccccc3)[C@@H]2c2ccc(OC)cc2)cc1 | nt | -1 | nt | nt | 11 | nt
O=C(CN1CCCCCC1)Nc1cc([N+](=O)[O-])ccc1Cl | nt | 7 | 0 | 57* | 0 | 14
CC1CCN(S(=O)(=O)c2ccc3[nH]c(=O)[nH]c3c2)CC1 | nt | 5 | -3 | 2 | -2 | nt
COc1ccc(S(=O)(=O)N2CCOCC2)cc1NC(=O)CN1CCN(C)CC1 | nt | 5 | -3 | 38* | -3 | 4
O=c1[nH]c(=O)n(C2OC(CO)C(O)C(O)C2O)cc1F (centres undefined) | nt | 1 | nt | nt | -1 | nt
CCN(CC)c1ccc(N=Cc2cc(Br)ccc2O)cc1 | 6 | 11 | 13 | 74* | 22* | 6
CCc1cc(=O)oc2cc(OC(C)=O)cc(OC(C)=O)c12 | -9 | -1 | 1 | 47* | -1 | 3
Nc1cc(N)c(OCC(F)(F)F)cc1OCC(F)(F)F | -4 | nt | 55* | 80* | nt | 64*
CC(C)C1Oc2ccccc2N(CC(=O)N(Cc2ccccn2)CC2CCCO2)C1=O (centres undefined) | -5 | 0 | 1 | 4 | -1 | nt
COc1ccccc1/C=C1\SC(=S)N(CCC(=O)NNC(=O)c2ccccc2OC)C1=O | nt | -1 | -9 | 1 | -3 | nt
O=C(NCCO)Nc1ccc2nc(-c3ccco3)c(-c3ccco3)nc2c1 | 15* | nt | 18* | 65* | nt | 42*
